Measurements reported in ChEMBL document CHEMBL1275356, “Redox-silent tocotrienol esters as breast cancer proliferation and migration inhibitors” (Bioorg Med Chem, 2010).
pIC50: −log10 of the molar value.

Tests used:
[1] = tested on: MDA-MB-231; experiment: Antimigratory activity against human MDA-MB-231 at 5 uM after 24 hrs by wound-healing assay; assay type: functional; conditions: MDA-MB-231, 24 h
How it was run: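 MDA-MB-231 grown in RPMI 1640 with 10 mM HEPES, 4 mM L-glutamine, 10% FBS, 5% CO2, 37 °C. Confluent (>95%) monolayers scratched with pipette tip, washed with PBS, then given compound in DMSO at 5 µM (DMSO vehicle control), in triplicate. After 24 h under serum starvation, cells fixed and Diff Quick stained. Migrated cells counted in ≥3 random 400× fields, mean ± SEM.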

[2] = Cytotoxicity against mouse +SA cells after 24 hrs by MTT assay; assay type: functional, cell-based; conditions: +SA cell
How it was run: (§1)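 Compounds dissolved in DMSO, conjugated overnight to 10% BSA at 37 °C, tested at 0–40 µM, final DMSO <0.1%. +SA cells seeded at 5 × 10⁴/well or CL-S1 at 1 × 10⁵/well (six wells/group), grown 3 days (~70% confluent), then treated 24 h. MTT 0.42 mg/mL, 4 h at 37 °C; crystals dissolved in isopropanol, read at 570 nm. Cell number from standard curve; IC50 by linear regression.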

[3] = Cytotoxicity against mouse CL-S1 cells assessed as cell viability after 24 hrs by MTT assay; assay type: cell-based; conditions: cl-s1, 24 h; how it was run: as §1
[4] = Chemical stability of the compound in phosphate buffer at pH 7.4 after 1 hr by HPLC method relative to zero time concentration; assay type: physicochemical; conditions: pH 7.4, 1 h
How it was run: (§2)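 500 µg/mL compound dissolved in pH 7.4 phosphate buffer in amber vials and kept at 37 °C. Samples taken at 0, 0.5, 1, 2, 4, 6 and 24 h, mixed with equal volume methanol, analysed by HPLC with UV at 295 nm. Amount expressed relative to the zero-time concentration.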

[5] = Chemical stability of the compound in phosphate buffer at pH 7.4 after 24 hrs by HPLC method relative to zero time concentration; assay type: physicochemical; how it was run: as §2
[6] = Stability of the compound in rat plasma after 24 hrs by HPLC method relative to zero time concentration; assay type: ADME, cell-free; conditions: read-out: Stability
How it was run: (§3)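 50 µg/mL compound dissolved in rat plasma in amber vials and incubated at 37 °C. Samples taken at 0, 0.5, 1, 2, 4, 6 and 24 h, mixed with 100 µL methanol, centrifuged 14,000 rpm for 10 min. Supernatant analysed by HPLC with UV at 295 nm, relative to zero-time concentration.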

[7] = Solubility of the compound in phosphate buffer at pH 7.4 after up to 24 hrs by HPLC method relative to alpha-tocotrienol; assay type: physicochemical; conditions: pH 7.4, 24 h
How it was run: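 About 5.6 mg compound added to 3 mL pH 7.4 phosphate buffer in amber vials and shaken at 25 °C for 24 h. Centrifuged 5000 rpm, 10 min; clear supernatant sampled at 0, 1, 2, 4, 6 and 24 h. Concentration determined by HPLC with UV at 295 nm.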

[8] = Stability of the compound in rat plasma after 4 hrs by HPLC method relative to zero time concentration; assay type: ADME, cell-free; conditions: read-out: Stability; how it was run: as §3

Row | Structure (SMILES) | inhibition at 5 µM [1] | pIC50 [2] | further results
1 | CC(C)=CCC/C(C)=C/CC/C(C)=C/CC[C@]1(C)CCc2cc(OC(=O)c3cc(C(=O)O)ccc3C(=O)O)cc(C)c2O1 | 50% | 5.82 | 
2 | CC(C)=CCC/C(C)=C/CC/C(C)=C/CC[C@]1(C)CCc2cc(OC(=O)/C=C\C(=O)O)c(C)c(C)c2O1 | 50% | 5.64 | 
3 | CC(=O)Oc1ccc(/C=C/C(=O)Oc2cc3c(c(C)c2C)O[C@](C)(CC/C=C(\C)CC/C=C(\C)CCC=C(C)C)CC3)cc1OC(C)=O |  | < 4.40 | Activity [3]: Non-toxic
4 | CC(C)=CCC/C(C)=C/CC/C(C)=C/CC[C@]1(C)CCc2cc(OC(=O)c3ccc(C(=O)O)cc3C(=O)O)c(C)c(C)c2O1 |  | 6.21 | 
5 | CC(C)=CCC/C(C)=C/CC/C(C)=C/CC[C@]1(C)CCc2c(C)c(OC(=O)c3cc(C(=O)O)ccc3C(=O)O)c(C)c(C)c2O1 | 50% | 5.84 | 
6 | CC(C)=CCC/C(C)=C/CC/C(C)=C/CC[C@]1(C)CCc2cc(OC(=O)CC(C)CC(=O)O)c(C)c(C)c2O1 (stereo not given in full) |  | 4.72 | Activity [3]: Non-toxic
7 | CC(C)=CCC/C(C)=C/CC/C(C)=C/CC[C@]1(C)CCc2cc(OC(=O)c3ccccc3)c(C)c(C)c2O1 | 50% | 5.18 | Activity [3]: Non-toxic
8 | CC(C)=CCC/C(C)=C/CC/C(C)=C/CC[C@]1(C)CCc2cc(OC(=O)c3cc(C(=O)O)ccc3C(=O)O)c(C)c(C)c2O1 |  | 5.84 | 
9 | CC(C)=CCC/C(C)=C/CC/C(C)=C/CC[C@]1(C)CCc2cc(O)c(C)c(C)c2O1 [GAMMA-TOCOTRIENOL] |  | 5.40 | 
10 | CC(C)=CCC/C(C)=C/CC/C(C)=C/CC[C@]1(C)CCc2cc(OC(=O)/C=C\C(=O)O)cc(C)c2O1 |  | 6.06 | 
11 | CC(=O)Oc1cc(C(=O)Oc2cc3c(c(C)c2C)O[C@](C)(CC/C=C(\C)CC/C=C(\C)CCC=C(C)C)CC3)cc(OC(C)=O)c1OC(C)=O |  | 5.76 | 
12 | CC(C)=CCC/C(C)=C/CC/C(C)=C/CC[C@]1(C)CCc2c(C)c(OC(=O)c3ccc(C(=O)O)cc3C(=O)O)c(C)c(C)c2O1 | 50% | 5.82 | 
13 | CC(C)=CCC/C(C)=C/CC/C(C)=C/CC[C@]1(C)CCc2c(C)c(O)c(C)c(C)c2O1 [ALPHA-TOCOTRIENOL] |  | 5.30 | Stability [4]: Unstable; Stability ([5]; buffer, pH 7.4, 24 h): Unstable
14 | CC(C)=CCC/C(C)=C/CC/C(C)=C/CC[C@]1(C)CCc2c(C)c(OC(=O)/C=C\C(=O)O)c(C)c(C)c2O1 | 50% | 6.28 | remaining at 24 h [6]: 43%; fold change (FC) [7]: 1000; remaining at 4 h [8]: 81%; remaining at 24 h ([5]; phosphate buffer, pH 7.4, read-out: Stability): 100%
15 | CC(C)=CCC/C(C)=C/CC/C(C)=C/CC[C@]1(C)CCc2cc(O)cc(C)c2O1 [DELTA-TOCOTRIENOL] |  | 5.52 | 
